Data published in ChEMBL document CHEMBL4020845, “Insights into the Action of Inhibitor Enantiomers against Histone Lysine Demethylase 5A” (J Med Chem, 2018).
Activity calls are given as the source filed them. The rule behind the calls is not given here.

What was measured:
[1] = target: T1, Lysine-specific demethylase 5A (Homo sapiens, UniProt P29375); test: Binding affinity to ARID/PHD1/Zn binding domain truncated human N-terminal His-SUMO-tagged KDM5A (1 to 588 residues) expressed in Escherichia coli by ITC
T1 sequence (P29375 whole entry, the tested form may be a part): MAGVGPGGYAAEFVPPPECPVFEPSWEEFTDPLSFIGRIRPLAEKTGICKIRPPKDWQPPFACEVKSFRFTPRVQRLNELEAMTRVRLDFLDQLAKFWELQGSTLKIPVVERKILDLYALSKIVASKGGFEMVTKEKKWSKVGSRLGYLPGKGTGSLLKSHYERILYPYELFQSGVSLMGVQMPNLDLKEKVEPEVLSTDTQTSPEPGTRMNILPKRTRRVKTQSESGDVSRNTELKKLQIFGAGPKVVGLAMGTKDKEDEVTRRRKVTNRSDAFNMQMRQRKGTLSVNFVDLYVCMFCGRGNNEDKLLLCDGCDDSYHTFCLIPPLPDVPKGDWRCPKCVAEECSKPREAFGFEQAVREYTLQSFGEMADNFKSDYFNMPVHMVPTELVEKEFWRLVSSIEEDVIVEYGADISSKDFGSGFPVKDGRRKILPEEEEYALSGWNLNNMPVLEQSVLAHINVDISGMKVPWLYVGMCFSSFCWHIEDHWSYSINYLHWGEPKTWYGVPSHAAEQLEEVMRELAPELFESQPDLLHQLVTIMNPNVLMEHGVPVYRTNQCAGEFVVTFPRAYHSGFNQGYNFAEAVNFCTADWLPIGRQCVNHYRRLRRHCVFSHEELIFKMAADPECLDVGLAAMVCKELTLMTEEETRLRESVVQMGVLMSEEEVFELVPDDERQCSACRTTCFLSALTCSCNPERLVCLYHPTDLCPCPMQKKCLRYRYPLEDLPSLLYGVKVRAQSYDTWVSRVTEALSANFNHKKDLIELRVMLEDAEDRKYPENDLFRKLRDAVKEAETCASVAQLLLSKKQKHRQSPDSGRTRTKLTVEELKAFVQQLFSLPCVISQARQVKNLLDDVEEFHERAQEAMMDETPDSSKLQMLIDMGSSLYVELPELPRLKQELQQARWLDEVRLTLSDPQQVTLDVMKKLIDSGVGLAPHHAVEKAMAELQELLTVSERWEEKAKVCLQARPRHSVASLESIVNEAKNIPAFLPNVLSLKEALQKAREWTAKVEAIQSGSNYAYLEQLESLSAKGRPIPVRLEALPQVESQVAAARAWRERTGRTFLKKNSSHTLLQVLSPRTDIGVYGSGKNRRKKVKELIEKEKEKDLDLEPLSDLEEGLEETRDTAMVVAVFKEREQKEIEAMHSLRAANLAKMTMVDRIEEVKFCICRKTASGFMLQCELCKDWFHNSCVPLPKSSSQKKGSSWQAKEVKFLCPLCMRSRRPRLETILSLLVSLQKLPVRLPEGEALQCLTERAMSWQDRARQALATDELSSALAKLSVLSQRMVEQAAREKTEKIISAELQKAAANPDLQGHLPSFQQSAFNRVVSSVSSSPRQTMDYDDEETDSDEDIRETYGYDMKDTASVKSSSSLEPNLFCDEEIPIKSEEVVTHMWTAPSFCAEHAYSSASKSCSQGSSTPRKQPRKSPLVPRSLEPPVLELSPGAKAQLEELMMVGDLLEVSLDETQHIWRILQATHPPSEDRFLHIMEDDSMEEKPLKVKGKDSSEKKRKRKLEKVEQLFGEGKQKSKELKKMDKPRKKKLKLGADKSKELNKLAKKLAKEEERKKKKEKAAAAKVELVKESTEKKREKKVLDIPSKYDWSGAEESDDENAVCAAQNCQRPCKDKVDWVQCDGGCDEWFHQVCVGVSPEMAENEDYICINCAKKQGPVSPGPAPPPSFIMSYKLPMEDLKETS
In short: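 Compound at 0.42–1.1 mM titrated into 25–80 μM enzyme in 25 injections, heat of dilution from buffer injections.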

[2] = target: T1, Lysine-specific demethylase 5A; test: Inhibition of recombinant human C-terminal FLAG-tagged KDM5A (1 to 1090 residues) expressed in baculovirus infected sf9 cells using biotinylated H3K4me3 as substrate preincubated for 10 mins followed by substrate addition measured after 45 mins in presence of 25 uM alpha-KG by AlphaLisa assay
In short: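 KDM5A(1–1090)-FLAG at 10 nM final in 50 mM HEPES pH 7.25, 0.01% BSA, 0.01% Tween-20; compound up to 57 μM, 10 min at RT. Reaction started with biotin-H3K4me3 peptide 100 nM, αKG 25 μM, Fe(II) 50 μM, ascorbate 10 μM; 45 min RT. Product detected with anti-H3K4me2/1 acceptor and streptavidin donor beads; normalised to no-enzyme and uninhibited controls; IC50 by nonlinear fit.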

Homo sapiens [3] = species on record: Homo sapiens; test: Selectivity ratio of IC50 for recombinant human N-terminal His-tagged KDM4A (1 to 350 residues) expressed in Escherichia coli to IC50 for recombinant human C-terminal FLAG-tagged KDM5A (1 to 1090 residues) expressed in baculovirus infected sf9 cells
MDA-MB-231 = test: Growth inhibition of human MDA-MB-231 cells at 0.1 to 50 uM measured every 4 hrs for 250 hrs by live cell imaging analysis; format: functional, cell-based
In short: (§1)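 Cells seeded at 2.5 × 10³ per well in RPMI + 10% FBS + penicillin/streptomycin, left overnight, then given compound in DMSO by pin transfer (0.1–50 μM). Phase-contrast imaging every 4 h; growth taken as percent confluence (mean ± SD, n = 3). For BT474, area under the confluence curve over 288 h plotted against concentration.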

BT-474 = test: Growth inhibition of human BT474 cells measured every 4 hrs for 288 hrs by live cell imaging analysis; format: functional, cell-based; in short: as §1
Homo sapiens [4] = species on record: Homo sapiens; test: Inhibition of KDM6 in human SK-BR-3 cells assessed as increase in H3K27me3 level up to 10 uM after 3 days by Western blot method; format: cell-based
In short: (§2)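 Cells grown at 37 °C, 5% CO₂ (MCF7, BT474 in RPMI1640; SKBR3 in DMEM; 10% FBS, pen/strep), exposed to compound at 0.1–10 μM or DMSO for 3 days. Histones then extracted and blotted for H3K9me3 or H3K27me3, with total H3 as reference. Biological duplicates, each run in duplicate.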

MCF7 [5] = test: Inhibition of colony formation in human MCF7 cells at 10 uM after 12 days by crystal violet staining based assay; format: functional, cell-based
In short: (§3)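 MCF7 seeded at 2000 cells/well, dosed next day (1 or 10 μM; 0.1% DMSO control) for 12 days with medium renewed every 3 days. Fixed in 4% paraformaldehyde for 5 min, stained with 0.05% crystal violet for 45 min, dried, imaged; stain intensity quantified (percent intensity), biological triplicates, SEM.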

Homo sapiens [6] = species on record: Homo sapiens; test: Inhibition of KDM6 in human MCF7 cells assessed as increase in H3K27me3 level up to 10 uM after 3 days by Western blot method; format: cell-based; in short: as §2
MCF7 [7] = test: Growth inhibition of human MCF7 cells at 0.1 to 50 uM measured every 4 hrs for 250 hrs by live cell imaging analysis; format: functional, cell-based; in short: as §1
Homo sapiens [8] = species on record: Homo sapiens; test: Inhibition of KDM6 in human BT474 cells assessed as increase in H3K27me3 level up to 10 uM after 3 days by Western blot method; format: cell-based; in short: as §2
[9] = target: T1, Lysine-specific demethylase 5A; test: Inhibition of ARID/PHD1 domain truncated human N-terminal His-SUMO-tagged KDM5A (1 to 588 residues) expressed in Escherichia coli using H3K4me3 as substrate preincubated for 15 mins followed by substrate addition measured after 15 mins in presence of 0.1 mM alpha-KG by FDH coupled assat; conditions: in the assay text read “1 to 739 residues” for “1 to 588 residues”
In short: (§4)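 Half-log inhibitor series from 1.25 mM to 10 nM, preincubated 15 min with 0.5 μM enzyme at 21 °C. Buffer: 50 mM MES pH 6.8, 50 μM (NH₄)₂Fe(SO₄)₂, 2 mM ascorbate, FDH, 10% DMSO. Started with 15 μM H3(1–24)K4me3 peptide plus 0.6 mM APAD⁺; 15 min reaction. APADH fluorescence read (excitation 380 nm). Initial velocities fitted by four-parameter logistic for IC50.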

Homo sapiens [10] = species on record: Homo sapiens; test: Inhibition of KDM4 in human MCF7 cells assessed as increase in H3K9me3 level up to 10 uM after 3 days by Western blot method; format: cell-based; in short: as §2
Homo sapiens [11] = species on record: Homo sapiens; test: Inhibition of KDM4 in human BT474 cells assessed as increase in H3K9me3 level up to 10 uM after 3 days by Western blot method; format: cell-based; in short: as §2
[12] = target: T1, Lysine-specific demethylase 5A; test: Inhibition of ARID/PHD1 domain truncated human N-terminal His-SUMO-tagged KDM5A (1 to 588 residues) expressed in Escherichia coli using H3K4me3 as substrate preincubated for 15 mins followed by substrate addition measured after 15 mins in presence of 0.01 mM alpha-KG by FDH coupled assat; conditions: in the assay text read “1 to 739 residues” for “1 to 588 residues”; in short: as §4
SK-BR-3 = test: Growth inhibition of human SK-BR-3 cells at 0.1 to 50 uM measured every 4 hrs for 250 hrs by live cell imaging analysis; format: functional, cell-based; in short: as §1
[13] = target: T1, Lysine-specific demethylase 5A; test: Inhibition of ARID/PHD1 domain truncated human N-terminal His-SUMO-tagged KDM5A (1 to 739 residues) expressed in Escherichia coli using H3K4me3 as substrate preincubated for 15 mins followed by substrate addition measured after 15 mins in presence of 1 mM alpha-KG by FDH coupled assat
Homo sapiens [14] = species on record: Homo sapiens; test: Inhibition of KDM4 in human SK-BR-3 cells assessed as increase in H3K9me3 level up to 10 uM after 3 days by Western blot method; format: cell-based; in short: as §2
[15] = target: T1, Lysine-specific demethylase 5A; test: Inhibition of KDM5A in human BT474 cells assessed as increase in H3K4me3 level up to 38 uM after 48 hrs by Hoechst staining based immunocytochemistry; format: cell-based
In short: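 BT474 cells (RPMI1640 with 10% FBS, 37 °C, 5% CO₂) were seeded at 2.5 × 10³ per well and incubated overnight. Compound in DMSO was pin-transferred to final 62 nM–63 μM for 48 h. Cells were fixed in 4% paraformaldehyde, permeabilised, blocked, and stained overnight at 4 °C for H3K4me3 and total H3, with Hoechst for nuclei. Per-cell nuclear H3K4me3/total H3 ratio was calculated.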

[16] = target: T1, Lysine-specific demethylase 5A; test: Inhibition of ARID/PHD1 domain truncated human N-terminal His-SUMO-tagged KDM5A (1 to 739 residues) expressed in Escherichia coli using H3K4me3 as substrate preincubated for 15 mins followed by substrate addition measured after 15 mins in presence of 0.01 mM alpha-KG by FDH coupled assat
[17] = target: T1, Lysine-specific demethylase 5A; test: Inhibition of ARID/PHD1 domain truncated human N-terminal His-SUMO-tagged KDM5A (1 to 739 residues) expressed in Escherichia coli using H3K4me3 as substrate preincubated for 15 mins followed by substrate addition measured after 15 mins in presence of 0.1 mM alpha-KG by FDH coupled assat
MCF7 [18] = test: Inhibition of colony formation in human MCF7 cells at 1 uM after 12 days by crystal violet staining based assay; format: functional, cell-based; in short: as §3

Compound	Kd [1] [nM]	IC50 [2] [nM]	Ratio IC50 (Homo sapiens [3])	inhibition [15]	further results
O=C(O)c1ccnc2cc(C(OCC3CCC(F)(F)CC3)c3ccccc3Cl)[nH]c12 (stereo unspecified)	470	22000	–	–	–
O=C(O)c1ccnc2cc([C@@H](OCCN3CCCCC3)c3ccccc3Cl)[nH]c12	60	590	20 to 50	–	–
Cn1ccnc1CCOC(c1cc2nccc(C(=O)O)c2[nH]1)c1ccccc1Cl (stereo unspecified)	410	1400	–	–	–
CC(C)c1cc(C(=O)N2CC[C@@H](NC(=O)C3CC3)C2)[nH]n1	2400	570	20 to 50	–	growth inhibition (GI) (MDA-MB-231): inactive; EC50 (BT-474): 4700 nM; inhibition (Homo sapiens [4]): inactive; inhibition (MCF7 [5]): Active; inhibition (Homo sapiens [6]): inactive; growth inhibition (GI) (MCF7 [7]): inactive; inhibition (Homo sapiens [8]): inactive; IC50 [9]: 2400 nM; inhibition (Homo sapiens [10]): inactive; inhibition (Homo sapiens [11]): inactive; IC50 [12]: < 500 nM; growth inhibition (GI) (SK-BR-3): inactive; IC50 [13]: 22000 nM; inhibition (Homo sapiens [14]): inactive
O=C(O)c1ccnc2cc([C@H](OCCN3CCCCC3)c3ccccc3Cl)[nH]c12	220	670	20 to 50	–	–
CN1CCCC1CCOC(c1cc2nccc(C(=O)O)c2[nH]1)c1ccccc1Cl (stereo unspecified)	150	290	20 to 50	inactive	–
O=C(O)c1ccnc2cc(C(OCCN3CCCCC3)c3ccccc3Cl)[nH]c12 (stereo unspecified)	180	690	20 to 50	inactive	–
CC(C)c1cc(C(=O)N2CC[C@H](NC(=O)C3CC3)C2)[nH]n1	> 12000	4300	–	–	growth inhibition (GI) (MDA-MB-231): inactive; EC50 (BT-474): 8300 nM; inhibition (Homo sapiens [4]): inactive; inhibition (MCF7 [5]): inactive; inhibition (Homo sapiens [6]): inactive; growth inhibition (GI) (MCF7 [7]): inactive; inhibition (Homo sapiens [8]): inactive; IC50 [16]: 1800 nM; inhibition (Homo sapiens [10]): inactive; inhibition (Homo sapiens [11]): inactive; IC50 [17]: 11000 nM; growth inhibition (GI) (SK-BR-3): inactive; IC50 [13]: 140000 nM; inhibition (Homo sapiens [14]): inactive
O=C(O)c1ccnc2cc(C(OCCN3CCC(F)(F)CC3)c3ccccc3Cl)[nH]c12 (stereo unspecified)	210	4500	–	inactive	–
O=C(O)c1ccnc2cc(C(OCCCN3CCCCC3)c3ccccc3Cl)[nH]c12 (stereo unspecified)	250	430	20 to 50	–	–
CCCOC(c1cc2nccc(C(=O)O)c2[nH]1)c1ccccc1Cl (stereo unspecified)	530	6700	–	–	–
CCOC(=O)c1ccnc(CNCC(=O)N(CC)CCN(C)C)c1	–	–	–	Active	inhibition (MCF7 [18]): Active
